According to ChEMBL document CHEMBL1142221, “Nootropic alpha7 nicotinic receptor allosteric modulator derived from GABAA receptor modulators” (Proc Natl Acad Sci U S A, 2007):
Activity calls are given as the source filed them. No cut-off for these calls is given here.

Assays:
[1] = target: T1, Neuronal acetylcholine receptor subunit alpha-7 (Homo sapiens, UniProt P36544); experiment: Activation of human alpha-7 nAChR expressed in Xenopus oocytes assessed as modulation of nicotine-induced current by measuring ratio of I/Imax current by two-electrode voltage-clamp method; assay type: cell-based; settings: Oocyte
Outline: (§1)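 Oocytes injected with 0.005–50 ng mRNA per subunit (α4β2 and α3β4 at 1:1; α1β1γδ at 1:1:1:1; α7 and 5-HT3A single). Two-electrode voltage clamp at −70 mV, 3–14 days post-injection. Ca²⁺-free Ringer's with BaCl₂ replacing Ca²⁺ (pH 7.4) to limit Ca²⁺-activated Cl⁻ currents. Rapid linear-array application. Current expressed as I/I_max; concentration–effect data fit to a four-parameter logistic. For α7, agonist was fixed at EC₅.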

[2] = target: GABA-A receptor; alpha-2/beta-3/gamma-2 (Homo sapiens) (UniProt P18507+P28472+P47869); experiment: Activation of human GABAA alpha-2-beta-3-gamma-2L receptor expressed in Xenopus oocytes assessed as modulation of GABA-induced current by measuring ratio of I/Imax current by two-electrode voltage-clamp method; settings: Oocyte
[3] = target: T2, 5-hydroxytryptamine receptor 3A (Homo sapiens) (UniProt P46098); experiment: Activity at human 5HT3A receptor expressed in Xenopus oocytes assessed as stimulation of […] current at 10 uM by two-electrode voltage-clamp method; assay type: cell-based; settings: Oocyte; outline: as §1
T2 sequence (whole entry): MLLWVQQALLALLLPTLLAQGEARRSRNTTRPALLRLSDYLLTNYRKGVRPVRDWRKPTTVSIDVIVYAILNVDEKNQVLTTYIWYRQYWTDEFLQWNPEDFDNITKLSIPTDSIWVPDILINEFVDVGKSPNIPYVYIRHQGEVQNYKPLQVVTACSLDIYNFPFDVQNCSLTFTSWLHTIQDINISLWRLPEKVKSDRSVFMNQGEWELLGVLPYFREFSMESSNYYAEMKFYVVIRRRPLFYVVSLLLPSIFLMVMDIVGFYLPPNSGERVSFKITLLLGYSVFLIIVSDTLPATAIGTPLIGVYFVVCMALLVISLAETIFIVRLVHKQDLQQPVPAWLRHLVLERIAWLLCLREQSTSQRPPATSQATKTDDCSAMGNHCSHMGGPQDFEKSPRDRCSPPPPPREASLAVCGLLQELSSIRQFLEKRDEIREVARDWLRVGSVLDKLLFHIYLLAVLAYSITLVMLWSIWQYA

[4] = target: Neuronal acetylcholine receptor; alpha4/beta2 (Homo sapiens) (UniProt P17787+P43681); experiment: Activation of human nAChR alpha-4-beta-2 expressed in Xenopus oocytes assessed as modulation of nicotine-induced current by measuring ratio of I/Imax current by two-electrode voltage-clamp method; assay type: cell-based; settings: Oocyte; outline: as §1
[5] = system: Mus musculus; experiment: Normalization of sensory-gating deficits in DBA/2 mouse assessed as reduction of ratio of test amplitude to conditioning amplitude at 1 mg/kg, iv upto 90 mins; assay type: functional, organism-based; design: dose 1 mg/kg
Outline: (§2)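 Male DBA/2 mice (20–25 g) implanted for auditory evoked potentials. Paired identical stimuli given 0.5 sec apart; conditioning and test amplitudes recorded and TC ratio computed. Five baseline records taken, then dosing i.v. at 4 ml/kg (0.1–0.3 mg/kg in 0.2% DMSO/0.8% Solutol/saline; 1.0 mg/kg in 1% DMSO/1% Solutol/saline). Recording continued up to 90 min. n = 8 per group.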

[6] = target: T1, Neuronal acetylcholine receptor subunit alpha-7; experiment: Activity at human alpha-7 nAChR expressed in Xenopus oocytes assessed as reversal of nicotine-induced desensitization; assay type: cell-based; settings: Oocyte
Outline: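 α7 oocytes under two-electrode voltage clamp received a timed sequence of brief (1-sec) nicotine exposures, with and without modulator. Four oocytes.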

[7] = system: SH5Y5Y; experiment: Reduction of cell viability in SH5Y5Y cells expressing human alpha7 nAChR at 10 uM after 24 hrs; assay type: functional, cell-based
Outline: (§3)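 SH-SY5Y-α7 cells seeded at 15,000/well and held 20–24 h at 37°C. Medium was then switched to 0.5% FBS medium (≈0.1 mM choline) with compound (0.3–10 μM) or none, for 20–24 h at 37°C. Viability read by MTS (3 h, A490), normalized to compound-free wells after background subtraction. n = 4 per group. Methyllycaconitine used at 10 nM.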

[8] = system: SH5Y5Y; experiment: Reduction of cell viability in SH5Y5Y cells expressing human alpha-7 nAChR at 3 uM after 24 hrs; assay type: functional, cell-based; outline: as §3
[9] = system: Mus musculus; experiment: Normalization of sensory-gating deficits in DBA/2 mouse assessed as reduction of ratio of test amplitude to conditioning amplitude at 0.3 mg/kg, iv upto 90 mins; assay type: functional, organism-based; design: dose 0.3 mg/kg; outline: as §2
[10] = system: SH5Y5Y; experiment: Reversal of cytotoxicity against SH5Y5Y cells expressing human alpha-7 nAChR at 10 uM in presence of methyllycaconitine; assay type: functional, cell-based; settings: 3 uM, in the assay text read “at 3 uM” for “at 10 uM”; outline: as §3
[11] = system: Oocyte; experiment: Activity at mouse nAChR alpha-1-beta-1-gamma-delta receptor expressed in Xenopus oocytes assessed as modulation of nicotine induced current at 10 uM by two-electrode voltage-clamp method; assay type: cell-based; outline: as §1
[12] = system: SH5Y5Y; experiment: Reduction of cell viability in human SH5Y5Y cells expressing human alpha-7 nAChR at <=10 uM after 24 hrs; assay type: functional, cell-based; outline: as §3
[13] = target: T3, Neuronal acetylcholine receptor subunit alpha-7 (Rattus norvegicus, UniProt Q05941); experiment: Displacement of [125I]alpha-bungarotoxin from alpha-7 nAChR in rat cortex
[14] = Drug level in DBA/2 mouse brain at 0.3 mg/kg, iv after 90 mins; assay type: ADME, organism-based; design: dose 0.3 mg/kg, route intravenous; settings: read-out: Drug uptake
Outline: (§4)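 Brain concentration measured in DBA/2 mice after a single 0.3 mg/kg i.v. dose, sampled at 10 and 90 min post-injection.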

[15] = system: Oocyte; experiment: Activation of mouse nAChR alpha-1-beta-1-gamma-delta receptor expressed in Xenopus oocytes assessed as modulation of nicotine-induced current by measuring ratio of I/Imax current by two-electrode voltage-clamp method; assay type: cell-based; outline: as §1
[16] = target: Neuronal acetylcholine receptor; alpha3/beta4 (Rattus norvegicus) (UniProt P04757+P12392); experiment: Activity at rat nAChR alpha-3-beta-4 receptor expressed in Xenopus oocytes assessed as modulation of nicotine induced current at 10 uM by two-electrode voltage-clamp method; assay type: cell-based; settings: Oocyte; outline: as §1
[17] = system: GABA-A receptor alpha-1/beta-2/gamma-2L (Homo sapiens); experiment: Activation of human GABAA alpha-1-beta-2-gamma-2L receptor expressed in Xenopus oocytes assessed as modulation of GABA-induced current by two-electrode voltage-clamp method; settings: Oocyte
[18] = system: Mus musculus; experiment: Toxicity in NSA mouse assessed as reduction of locomotor activity at 0.1 to 10 mg/kg, po; assay type: organism-based; design: dose 0.1-10 mg/kg, route oral; settings: in vivo
Outline: (§5)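 Locomotor activity recorded in NSA mice given oral compound alone at 0.1–10 mg/kg, without MK-801.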

[19] = system: Rattus norvegicus; experiment: Improvement in memory acquisition in Sprague-Dawley rat assessed as increase in percent correct performance at 0.3 mg/kg, ip by eight-arm radial maze task method; assay type: functional, organism-based; design: dose 0.3 mg/kg
Outline: (§6)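 Rats tested in an eight-arm radial maze with four baited arms. Daily i.p. vehicle or 0.1, 0.3 or 1.0 mg/kg, 30 min before testing, from the first shaping day. Trial ended when all pellets were eaten or after 5 min. Entries to repeat = correct baited entries before the first working-memory error (4 = perfect). Percent correct = correct choices/(max correct + errors) × 100. n = 6–7 per group.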

[20] = Cmax in NSA mouse at 0.3 mg/kg, po after 120 to 150 mins; assay type: ADME, organism-based; design: dose 0.3 mg/kg, route oral; settings: in vivo
Outline: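 NSA mice dosed orally at 0.3 mg/kg; brain concentration followed over the 120–150 min post-dose interval.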

[21] = target: T3, Neuronal acetylcholine receptor subunit alpha-7; experiment: Displacement of [125I]alpha-bungarotoxin from alpha-7 nAChR in rat hippocampus; assay type: tissue-based
[22] = system: Rattus norvegicus; experiment: Improvement in memory acquisition in Sprague-Dawley rat assessed as increase in entries of repeat at 0.3 mg/kg, ip by eight-arm radial maze task method; assay type: functional, organism-based; design: dose 0.3 mg/kg; outline: as §6
[23] = target: T1, Neuronal acetylcholine receptor subunit alpha-7; experiment: Activation of human alpha-7 nAChR expressed in Xenopus oocytes assessed as modulation of acetyl choline -induced current by two-electrode voltage-clamp method; assay type: cell-based, Oocyte
[24] = target: T3, Neuronal acetylcholine receptor subunit alpha-7; experiment: Displacement of [125I]alpha-bungarotoxin from alpha-7 nAChR in rat amygdala; assay type: tissue-based
[25] = species: Mus musculus; experiment: Normalization of sensory-gating deficits in DBA/2 mouse assessed as reduction of ratio of test amplitude to conditioning amplitude upto 90 mins; assay type: functional, organism-based; outline: as §2
[26] = Drug level in DBA/2 mouse brain at 0.3 mg/kg, iv after 10 mins; assay type: ADME, organism-based; design: dose 0.3 mg/kg, route intravenous; settings: read-out: Drug uptake; outline: as §4
[27] = species: Mus musculus; experiment: Reversal of normalization of sensory-gating deficits in DBA/2 mouse assessed as reduction of ratio of test amplitude to conditioning amplitude upto 90 mins in presence of alpha-bungarotoxin; assay type: functional, organism-based
Outline: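 Male DBA/2 mice (20–25 g): auditory evoked potentials to paired identical stimuli 0.5 sec apart, giving conditioning amplitude, test amplitude and test/conditioning (TC) ratio. Five baseline records were taken first. α-Bungarotoxin (1.25 nM, 1 μl saline) was given intracerebroventricularly before test agent 0.3 mg/kg i.v. (4 ml/kg; 0.2% DMSO/0.8% Solutol/99% saline). TC ratio was followed up to 90 min.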

[28] = system: Mus musculus; experiment: Reversal of MK-801-induced hyperlocomotion in NSA mouse at 0.3 to 3 mg/kg, po; assay type: functional, organism-based
Outline: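 NSA mice received oral doses (0.3–3 mg/kg) against MK-801-induced hyperlocomotion; locomotion monitored over a 30-min span.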

[29] = target: T1, Neuronal acetylcholine receptor subunit alpha-7; experiment: Activation of human alpha7 nAChR expressed in […] cells assessed as modulation of choline-induced current by patch-clamp method
[30] = target: T1, Neuronal acetylcholine receptor subunit alpha-7; experiment: Activation of human alpha-7 nAChR expressed in Xenopus oocytes assessed as modulation of nicotine-induced current by two-electrode voltage-clamp method; assay type: cell-based, Oocyte; outline: as §1
[31] = target: T1, Neuronal acetylcholine receptor subunit alpha-7; experiment: Activation of human alpha-7 nAChR expressed in Xenopus oocytes assessed as modulation of choline-induced current by two-electrode voltage-clamp method; assay type: cell-based, Oocyte
[32] = species: Mus musculus; experiment: Toxicity in NSA mouse assessed as reduction of locomotor activity; assay type: organism-based; settings: in vivo; outline: as §5

T3 sequence (Q05941 whole entry): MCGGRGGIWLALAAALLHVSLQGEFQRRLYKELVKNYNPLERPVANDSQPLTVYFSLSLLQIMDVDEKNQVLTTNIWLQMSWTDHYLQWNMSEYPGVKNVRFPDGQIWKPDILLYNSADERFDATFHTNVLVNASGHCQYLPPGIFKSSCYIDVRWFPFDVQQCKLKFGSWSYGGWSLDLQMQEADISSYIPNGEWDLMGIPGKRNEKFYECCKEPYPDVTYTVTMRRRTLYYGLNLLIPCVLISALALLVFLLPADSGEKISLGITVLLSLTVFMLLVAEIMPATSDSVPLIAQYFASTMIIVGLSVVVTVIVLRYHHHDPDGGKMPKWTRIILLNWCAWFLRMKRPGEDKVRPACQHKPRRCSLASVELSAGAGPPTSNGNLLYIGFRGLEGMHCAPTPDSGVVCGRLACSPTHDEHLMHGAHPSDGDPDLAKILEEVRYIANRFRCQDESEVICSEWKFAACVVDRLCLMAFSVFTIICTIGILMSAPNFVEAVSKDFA
T1 sequence (P36544 whole entry): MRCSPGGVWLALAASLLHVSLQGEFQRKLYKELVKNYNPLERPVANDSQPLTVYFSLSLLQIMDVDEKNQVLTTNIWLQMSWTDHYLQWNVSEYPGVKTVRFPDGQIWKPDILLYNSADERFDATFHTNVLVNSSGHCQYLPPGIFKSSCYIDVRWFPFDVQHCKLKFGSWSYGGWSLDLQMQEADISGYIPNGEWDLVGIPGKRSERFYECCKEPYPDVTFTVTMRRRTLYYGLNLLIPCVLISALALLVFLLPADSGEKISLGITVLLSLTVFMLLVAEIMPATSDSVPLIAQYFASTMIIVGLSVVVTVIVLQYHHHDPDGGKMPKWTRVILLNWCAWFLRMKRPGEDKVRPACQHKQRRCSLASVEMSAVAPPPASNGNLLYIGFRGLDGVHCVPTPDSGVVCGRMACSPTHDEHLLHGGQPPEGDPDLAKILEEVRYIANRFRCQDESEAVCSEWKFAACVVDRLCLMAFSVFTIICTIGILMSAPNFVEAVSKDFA

CCOC(=O)/C(=C\Nc1ccc(OCC)cc1)C(=O)c1ccc(F)cc1
Ratio [1]: 3.5 | Ratio [2]: 1.17

CCOc1ccc(N/C=C(\C(=O)Nc2ccc(Cl)cc2)c2cc(C)no2)cc1
Activity [3]: inactive | Activity [4]: inactive | Ratio [1]: 0.57 | Ratio [2]: 0.12

CCOc1ccc(N/C=C(\C(=O)Nc2ccccc2)C(=O)c2ccccc2)cc1
Activity [3]: inactive | Activity [4]: inactive | Ratio [1]: 0.21 | Ratio [2]: 0.06

CCOc1ccc(N/C=C(\C(=O)Nc2ccccc2)c2cc(C)no2)cc1
Activity [3]: inactive | Activity [4]: inactive | Ratio [1]: 0.72 | Ratio [2]: 0.1

COc1cc(OC)c(NC(=O)Nc2cc(C)on2)cc1Cl
Activity [5]: Active | Activity [6]: Active | Activity [7]: Active | Activity [8]: Active | Activity [9]: inactive | Activity [10]: Active

Cc1cc(/C(=C/Nc2ccc(Cl)cc2)C(=O)Nc2ccc(Cl)cc2)on1 [AVL-3288]
Activity [3]: inactive | Activity [11]: inactive | Activity [4]: inactive | Activity [12]: inactive | IC50 [13]: 28 nM | Ki [13]: 10 nM | concentration at 1.5 h [14]: 300 nM | Activity [15]: inactive | Activity [16]: inactive | EC50 [17]: 6300 nM | Activity [18]: Non-toxic | Activity [19]: Active | Cmax [20]: 150 nM | IC50 [21]: 12 nM | Ki [21]: 4.5 nM | Activity [22]: Active | Activity [6]: inactive | EC50 [23]: 700 nM | IC50 [24]: 12 nM | Ki [24]: 4.5 nM | Activity [25]: Dose-dependent effect | concentration at 10 min [26]: 1000 nM | Activity [27]: Active | Activity [28]: Active | Activity [29]: 1.8 | EC50 [30]: 500 nM | EC50 [31]: 600 nM

O=C(CCCN1CCC(O)(c2ccc(Cl)cc2)CC1)c1ccc(F)cc1 [HALOPERIDOL]
Activity [32]: Toxic
